Data set [1] has as its system Mus musculus. The experiment in a line: Downregulation of caspase-9 protein expression in tumor tissues of Balb/c nude mouse xenografted with human Bel7404 cells at 25 to 50 mg/kg, ip bid for 20 days measured on day 21 by Western blot analysis. Type of data set: functional, organism-based. In general terms: Xenograft models place foreign cells or tissue in a host animal.

Data set [2] has as its system Mus musculus. Kind of data set: Toxicity in Balb/c nude mouse xenografted with human Bel7404 cells assessed as change in body weight at 25 to 50 mg/kg, ip bid for 20 days. Type of data set: organism-based. The note with it: in vivo, 480 h.
The test system of another data set is BEL-7404 tumor cell line. Kind of data set: Cell cycle arrest in human Bel7404 cells assessed as accumulation at S-phase at 9 uM after 48 hrs by propidium iodide staining based flow cytometry (reference value: 22%). In kind it is functional. Background: A flow cytometer gives signals particle by particle.
For data set [3], the system named is HepG2. The experiment in a line: Induction of apoptosis in human HepG2 cells assessed as live cells at 10 uM after 24 hrs by Annexin V-FITC/ propidium iodide staining based flow cytometry (reference value: 91.31%). In kind it is functional.
For data set [4], the system named is HepG2. Kind of data set: Induction of apoptosis in human HepG2 cells assessed as late apoptotic cells at 6 uM after 24 hrs by Annexin V-FITC/ propidium iodide staining based flow cytometry (reference value: 1.91%). Type of data set: functional.
The subject of data set [5] is HepG2. Kind of data set: Induction of apoptosis in human HepG2 cells assessed as morphological changes at 6 to 10 uM after 12 hrs by […] staining based fluorescence microscopic method. Type of data set: functional, cell-based. Put shortly: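 HepG2 cells treated for 12 h, stained with Hoechst 33258 and viewed by fluorescence microscopy for nuclear blue fluorescence and apoptotic morphology, compared with untreated cells.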

Data set [6] concerns HepG2. Kind of data set: Upregulation of p27 protein expression in human HepG2 cells at 6 to 10 uM after 12 hrs by Western blot analysis. Type of data set: functional, cell-based. The method, boiled down:
(§1)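 HepG2 cell lysates after compound treatment analyzed by western blot for the target protein, compared with untreated negative control.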

Data set [7] relates to HepG2. Kind of data set: Upregulation of Bax protein expression in human HepG2 cells at 6 to 10 uM after 12 hrs by Western blot analysis. In kind it is functional, cell-based. The method, boiled down:
as §1
(In general: A western blot detects proteins with antibodies after separation by electrophoresis.)

Data set [8] deals with HepG2. The experiment in a line: Induction of apoptosis in human HepG2 cells assessed as necrotic cells at 8 uM after 24 hrs by Annexin V-FITC/ propidium iodide staining based flow cytometry (reference value: 0.28%). In kind it is functional.
Data set [9] relates to HepG2. The experiment in a line: Induction of apoptosis in human HepG2 cells assessed as cell budding at 6 to 10 uM after 12 hrs by acridine orange/ethidium bromide staining based fluorescence microscopic method. Type of data set: functional.
Data set [10] has as its system HepG2. Kind of data set: Induction of apoptosis in human HepG2 cells assessed as late apoptotic cells at 8 uM after 24 hrs by Annexin V-FITC/ propidium iodide staining based flow cytometry (reference value: 1.91%). Type of data set: functional.
Data set [11] relates to HepG2. Kind of data set: Upregulation of p21 protein expression in human HepG2 cells at 6 to 10 uM after 12 hrs by Western blot analysis. Type of data set: functional, cell-based. The method, boiled down:
as §1

For data set [12], the system named is HepG2. The experiment in a line: Induction of mitochondrial cytochrome-c release in to cytotol in human HepG2 cells at 6 to 10 uM after 12 hrs by Western blot analysis. Type of data set: functional, cell-based.
The subject of data set [13] is HepG2. The experiment in a line: Cell cycle arrest in human HepG2 cells assessed as accumulation at G2/M phase after 48 hrs by propidium iodide staining based flow cytometry. In kind it is functional.
The subject of data set [14] is HepG2. Kind of data set: Induction of apoptosis in human HepG2 cells assessed as necrotic cells at 6 uM after 24 hrs by Annexin V-FITC/ propidium iodide staining based flow cytometry (reference value: 0.28%). Type of data set: functional.
For data set [15], the system named is HepG2. Kind of data set: Induction of apoptosis in human HepG2 cells assessed as live cells at 6 uM after 24 hrs by Annexin V-FITC/ propidium iodide staining based flow cytometry (reference value: 91.31%). Type of data set: functional.
The subject of data set [16] is HepG2. The experiment in a line: Induction of apoptosis in human HepG2 cells assessed as early apoptotic cells at 6 uM after 24 hrs by Annexin V-FITC/ propidium iodide staining based flow cytometry (reference value: 6.5%). In kind it is functional.
Data set [17] relates to HepG2. Kind of data set: Cell cycle arrest in human HepG2 cells assessed as accumulation at G1-phase at 8 uM after 48 hrs by propidium iodide staining based flow cytometry (reference value: 50.47%). Type of data set: functional.
For data set [18], the system named is HepG2. Kind of data set: Downregulation of CDC25C protein expression in human HepG2 cells at 6 to 10 uM after 12 hrs by Western blot analysis. Type of data set: functional, cell-based.
For data set [19], the system named is HepG2. Kind of data set: Upregulation of PARP protein expression in human HepG2 cells at 6 to 10 uM after 12 hrs by Western blot analysis. In kind it is functional, cell-based. The method, boiled down:
as §1

Data set [20] has as its system Mus musculus. The experiment in a line: Upregulation of p53 protein expression in tumor tissues of Balb/c nude mouse xenografted with human NCI-H460 cells at 25 to 50 mg/kg, ip bid for 13 days measured on day 14 by Western blot analysis. In kind it is functional, organism-based. The method, boiled down: (§2)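 Tumors from NCI-H460 xenografted BALB/c nude mice (25 or 50 mg/kg, vehicle 5% DMSO in saline) collected at day 14; protein levels in tumor tissue determined by western blot versus vehicle control.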

Data set [21] has as its system HepG2. Kind of data set: Upregulation of caspase-9 protein expression in human HepG2 cells at 6 to 10 uM after 12 hrs by Western blot analysis. Type of data set: functional, cell-based. Put shortly:
as §1

For data set [22], the system named is HepG2. The experiment in a line: Induction of apoptosis in human HepG2 cells assessed as late apoptotic cells at 10 uM after 24 hrs by Annexin V-FITC/ propidium iodide staining based flow cytometry (reference value: 1.91%). In kind it is functional.
Data set [23] deals with HepG2. The experiment in a line: Induction of apoptosis in human HepG2 cells assessed as early apoptotic cells at 10 uM after 24 hrs by Annexin V-FITC/ propidium iodide staining based flow cytometry (reference value: 6.5%). Type of data set: functional.
The subject of data set [24] is Mus musculus. The experiment in a line: Upregulation of Bax protein expression in tumor tissues of Balb/c nude mouse xenografted with human NCI-H460 cells at 25 to 50 mg/kg, ip bid for 13 days measured on day 14 by Western blot analysis. In kind it is functional, organism-based. The method, boiled down:
as §2

Data set [25] has as its system HepG2. Kind of data set: Induction of apoptosis in human HepG2 cells assessed as necrotic cells at 10 uM after 24 hrs by Annexin V-FITC/ propidium iodide staining based flow cytometry (reference value: 0.28%). In kind it is functional.
In data set [26] the test system is HepG2. Kind of data set: Cell cycle arrest in human HepG2 cells assessed as accumulation at S-phase at 8 uM after 48 hrs by propidium iodide staining based flow cytometry (reference value: 30.49%). Type of data set: functional.

These results are taken from ChEMBL document CHEMBL4270594, “Design, synthesis and pharmacological evaluation of new 3-(1H-benzimidazol-2-yl)quinolin-2(1H)-one derivatives as potential antitumor agents” (Eur J Med Chem, 2018).

The source made the active and inactive calls. The rule behind the calls is not given here.

Take `O=c1[nH]c2cc3c(cc2cc1-c1nc2cc(Cl)ccc2[nH]1)OCO3`: in the data set on Mus musculus [1], the result was Active. For the same compound, the figures for the Activity result in the data set on Mus musculus [2] and with BEL-7404 tumor cell line were “Non-Toxic” and 23.66%, respectively.

Regarding `O=c1[nH]c2ccccc2cc1-c1nc2cc(Cl)ccc2[nH]1`, the Activity in the data set with HepG2 [3] was 37.3%; in the data set on HepG2 [4], 10.4%; with HepG2 [8] it was 0.32%; in the data set with HepG2 [10], 10.42%; with HepG2 [13], “Dose-dependent effect”; in the data set with HepG2 [14], 0.76%. Moreover, the Activity is 68.62% in the data set on HepG2 [15]; 20.22% in the data set on HepG2 [16]; 31.1% in the data set with HepG2 [17]; 16.68% in the data set on HepG2 [22]; 45.57% with HepG2 [23]; 0.45% with HepG2 [25]. The Activity in the data set on HepG2 [26] is on record as 29.19%. In addition, the outcome in the data set on HepG2 [5], in the data set with HepG2 [6], with HepG2 [7], in the data set on HepG2 [9], in the data set on HepG2 [11] and in the data set with HepG2 [12] was Active. Besides, the result in the data set on HepG2 [18], in the data set with HepG2 [19], with Mus musculus [20], with HepG2 [21] and in the data set on Mus musculus [24] was Active.
